Experimental findings from ChEMBL document CHEMBL1139303, “One-pot synthesis of 5-phenylimino, 5-thieno or 5-oxo-1,2,3-dithiazoles and evaluation of their antimicrobial and antitumor activity” (2009) are described below.

Values after ≈ are worked out from the molar mass of the structure shown. Active and inactive are the calls of the source.

For orientation: MFC means the smallest concentration meeting the test's criterion for killing the fungus. A high value points to less potent killing. By MIC is commonly meant the lowest concentration that inhibits growth of the organism. A low value points to inhibition by little substance. Usually GI50 stands for the concentration giving 50% growth inhibition. A low value points to more potent growth inhibition. Broadly, the MBC is the smallest concentration meeting the test's criterion for killing. A high value points to less potent killing. What is called inhibition is the drop in the measured response relative to a control, in per cent. The low end stands for little suppression, the high end for strong suppression.

Test [1] has as its system Candida tropicalis. The experiment in a line: Antifungal activity against Candida tropicalis DSM 1346 after 24 hrs by broth macrodilution method. Conditions: DSM 1346, 24 h. In kind it is functional. A digest of the protocol:
(§1)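 Yeasts pre-grown on yeast extract peptone dextrose medium, 30 °C, 24 h. MIC and MFC by macro-dilution broth method; compounds in DMSO, max 2.13% solvent in cultures. Amphotericin B and fluconazole as references. MFC/MIC ratio computed; ≥4 taken as fungistatic. Triplicate.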

The subject of test [2] is Candida albicans. Nature of the test: Antifungal activity against Candida albicans ATCC 10231 after 24 hrs by broth macrodilution method. Type of test: functional. The conditions noted are these: ATCC 10231, 24 h. A digest of the protocol: as §1
Test [3] relates to Candida tropicalis. Nature of the test: Ratio of MFC to MIC against Candida tropicalis DSM 1346. Type of test: functional. In a few lines: as §1
Test [4] deals with Nakaseomyces glabratus. Nature of the test: Ratio of MFC to MIC against Candida glabrata DSM6425. In kind it is functional. A digest of the protocol: as §1
The test system of test [5] is Nakaseomyces glabratus. The experiment in a line: Antifungal activity against Candida glabrata DSM6425 after 24 hrs by broth macrodilution method. Type of test: functional. The conditions noted are these: DSM6425, 24 h. In a few lines: as §1
Test [6] has as its system Candida albicans. Nature of the test: Ratio of MFC to MIC against Candida albicans ATCC 10231. In kind it is functional. A digest of the protocol:
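C. albicans ATCC10231 was pre-grown on yeast extract peptone dextrose agar for 24 h at 30 °C. MIC and MFC were determined by broth macro-dilution, with compounds dissolved in DMSO at no more than 2.13% solvent in the liquid culture. Each endpoint was measured in triplicate, and the MFC was divided by the MIC to give the ratio.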

Test [7] concerns Bacillus cereus. Nature of the test: Antibacterial activity against Bacillus cereus at 50 ug after 24 hrs by agar diffusion method. Type of test: functional. Conditions: read-out: IZ. A digest of the protocol:
(§2)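 Bacteria pre-grown 24 h on nutritive agar (tryptone soy agar for E. faecalis, L. inocua) at 37 °C (30 °C for E. faecalis, L. inocua, B. cereus). Agar well diffusion with 50 µg compound in 80% DMSO; 80% DMSO alone as control. Inhibition zone diameter averaged from triplicate, scored 6-9, 9-12, >12 mm.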

For test [8], the system named is Pichia kudriavzevii. The experiment in a line: Antifungal activity against Issatchenkia orientalis DSM6128 at 50 ug after 24 hrs by agar diffusion method. In kind it is functional, organism-based. In a few lines: (§3)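 Yeasts grown on yeast extract peptone dextrose medium at 30 °C for 24 h, then agar well diffusion with 50 µg compound in 80% DMSO; 80% DMSO alone as control. Averaged inhibition zone diameter from triplicate, scored 6-9, 9-12 or >12 mm.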
(A growth-free zone around the sample is the usual read-out of agar diffusion tests.)

Test [9] concerns Candida tropicalis. Nature of the test: Antifungal activity against Candida tropicalis DSM 1346 at 50 ug after 24 hrs by agar diffusion method. Type of test: functional. Conditions: DSM 1346, 24 h, read-out: IZ. A digest of the protocol: as §3
Test [10] deals with Nakaseomyces glabratus. Nature of the test: Antifungal activity against Candida glabrata DSM6425 at 50 ug after 24 hrs by agar diffusion method. In kind it is functional. The conditions noted are these: DSM6425, 24 h, read-out: IZ. A digest of the protocol: as §3
The test system of test [11] is MCF7. Nature of the test: Antiproliferative activity against human MCF7 cells after 72 hrs by MTT assay. Conditions: MCF7, 72 h. Type of test: functional. In a few lines: (§4)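 5000 cells per well added to pre-equilibrated medium at 37 °C; compounds from 10^-3 M DMSO stocks, final 10^-5 M. After 72 h, MTT (5 g/L) for 4 h, formazan dissolved in DMSO, OD 550 nm. % growth inhibition vs 1% DMSO medium (0%) and 10% SDS lysis (100%); mean ± SEM, 24 measures, three independent experiments.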
Background: Tetrazolium assays rely on reduction of a dye to a coloured formazan, in cell work by metabolically active cells.

In test [12] the test system is Enterococcus faecalis. Nature of the test: Antibacterial activity against Enterococcus faecalis CIP 103214 at 50 ug after 24 hrs by agar diffusion method. In kind it is functional. Conditions: CIP 103214, 24 h, read-out: IZ. In a few lines: as §2
The subject of test [13] is Klebsiella pneumoniae. Nature of the test: Antibacterial activity against Klebsiella pneumoniae CIP 53153 at 50 ug after 24 hrs by agar diffusion method. Type of test: functional, organism-based. In a few lines: as §2
The subject of test [14] is Staphylococcus aureus. The experiment in a line: Antibacterial activity against Staphylococcus aureus ATCC 25923 at 50 ug after 24 hrs by agar diffusion method. In kind it is functional. The conditions noted are these: Staphylococcus aureus, ATCC 25923, 24 h; read-out: IZ. A digest of the protocol:
as §2

In test [15] the test system is Bacillus cereus. Nature of the test: Antibacterial activity against Bacillus cereus after 24 hrs by broth macrodilution method. In kind it is functional. In a few lines: (§5)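 Bacteria pre-grown 24 h on nutritive agar (tryptone soy agar for E. faecalis, L. inocua) at 37 °C (30 °C for E. faecalis, L. inocua, B. cereus). MIC and MBC determined by macro-dilution broth method; MBC = lowest concentration killing 99.99% of inoculum. Compounds in DMSO, max 2.13% solvent in cultures. Triplicate.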

Test [16] deals with Escherichia coli. Nature of the test: Antibacterial activity against Escherichia coli ATCC 25922 at 50 ug after 24 hrs by agar diffusion method. In kind it is functional. The conditions noted are these: ATCC 25922, 24 h, read-out: IZ. In a few lines: as §2
In test [17] the test system is Staphylococcus aureus. The experiment in a line: Antibacterial activity against Staphylococcus aureus ATCC 25923 after 24 hrs by broth macrodilution method. In kind it is functional. Conditions: ATCC 25923, 24 h. A digest of the protocol:
as §5

In test [18] the test system is Listeria innocua. The experiment in a line: Antibacterial activity against Listeria innocua at 50 ug after 24 hrs by agar diffusion method. In kind it is functional. Conditions: read-out: IZ. In a few lines: as §2
Test [19] concerns Enterococcus faecalis. The experiment in a line: Antibacterial activity against Enterococcus faecalis CIP 103214 after 24 hrs by broth macrodilution method. Type of test: functional. The conditions noted are these: CIP 103214, 24 h. In a few lines: as §5
Test [20] has as its system Listeria innocua. The experiment in a line: Antibacterial activity against Listeria innocua after 24 hrs by broth macrodilution method. In kind it is functional. In a few lines: as §5
Test [21] has as its system Escherichia coli. Nature of the test: Antibacterial activity against Escherichia coli ATCC 25922 after 24 hrs by broth macrodilution method. In kind it is functional. The conditions noted are these: ATCC 25922, 24 h. A digest of the protocol:
as §5

Test [22] has as its system MDA-MB-231. Nature of the test: Antiproliferative activity against human MDA-MB-231 cells at 10 uM after 72 hrs by MTT assay. In kind it is functional. The conditions noted are these: MDA-MB-231, 72 h. In a few lines: as §4
Test [23] relates to MDA-MB-231. The experiment in a line: Antiproliferative activity against human MDA-MB-231 cells after 72 hrs by MTT assay. Type of test: functional. Conditions: MDA-MB-231, 72 h. In a few lines: as §4
Test [24] has as its system Candida albicans. Nature of the test: Antifungal activity against Candida albicans ATCC 10231 at 50 ug after 24 hrs by agar diffusion method. The conditions noted are these: ATCC 10231, 24 h, read-out: IZ. In kind it is functional. In a few lines:
as §3

Test [25] concerns Pseudomonas aeruginosa. Nature of the test: Antibacterial activity against Pseudomonas aeruginosa ATCC 27853 at 50 ug after 24 hrs by agar diffusion method. In kind it is functional, organism-based. In a few lines: as §2

Turning to `OC(Cn1cncn1)(Cn1cncn1)c1ccc(F)cc1F` [FLUCONAZOLE], the MFC in test [1], in [2] and in test [5] was over 128 µg/mL throughout. The minimum inhibitory concentration (MIC) in test [1] came out at 4 µg/mL (≈ 13.1 µM); in test [2], 2 µg/mL (≈ 6.53 µM); in test [5], 4 µg/mL (≈ 13.1 µM). Further, the Ratio is reported as over 32 in test [3], over 32 in test [4] and over 64 in test [6].

For the molecule `S=c1ssnc1-c1ccccn1`, the zone of inhibition at 50 µg/disc in [7] is 9 mm; in test [9], 9 mm; in test [10], 9 mm; in [12], over 12 mm; in [14], 12 mm; in test [16] it was 6 mm. The zone of inhibition at 50 µg/disc in test [18] was 9 mm; in [24], over 12 mm. The MFC in [1] was 48 µg/mL (≈ 226 µM); in test [2], over 48 µg/mL; in [5] it was 48 µg/mL (≈ 226 µM). The minimum inhibitory concentration (MIC) was 32 µg/mL (≈ 151 µM) in test [1]; 32 µg/mL (≈ 151 µM) in test [2]; over 48 µg/mL in test [15]; 48 µg/mL (≈ 226 µM) in test [17]; 48 µg/mL (≈ 226 µM) in test [19]; 16 µg/mL (≈ 75.4 µM) in test [20]. For the same molecule, the MIC in [21] was over 48 µg/mL; in [5], 8 µg/mL (≈ 37.7 µM). Besides, the result in test [8], in [13] and in [25] was inactive. The concentration for 50% growth inhibition (GI50) in [11] and in test [23] was over 10 µM in each case. In addition, the results for the Ratio in test [3] and in test [4] were 1.5 and 6, respectively. Moreover, the MBC in test [15], in test [17], in test [19], in [20] and in test [21] was over 48 µg/mL in each case. Moreover, in [22], the inhibition at 10 µM amounted to 0%.

For `C[C@@H]1[C@H](O)[C@@H](C)/C=C/C=C/C=C/C=C/C=C/C=C/C=C/[C@H](O[C@@H]2O[C@H](C)[C@@H](O)[C@H](N)[C@@H]2O)C[C@@H]2O[C@](O)(C[C@@H](O)C[C@@H](O)[C@H](O)CC[C@@H](O)C[C@@H](O)CC(=O)O[C@H]1C)C[C@H](O)[C@H]2C(=O)O` [AMPHOTERICIN B], the figures for the minimum fungicidal concentration (MFC) in test [1], in [2] and in test [5] were 2 µg/mL (≈ 2.16 µM), 0.5 µg/mL (≈ 0.541 µM) and 2 µg/mL (≈ 2.16 µM), respectively. In addition, the MIC was determined as 1 µg/mL (≈ 1.08 µM) in test [1], 0.25 µg/mL (≈ 0.271 µM) in [2] and 2 µg/mL (≈ 2.16 µM) in test [5]. Also, the Ratio in test [3], in test [4] and in [6] was 2 each time.
